# Test results from ChEMBL document CHEMBL1126625, “7-Azetidinylquinolones as antibacterial agents. Synthesis and structure-activity relationships” (J Med Chem, 1993).
# What was measured:
# [1] = test system: Mus musculus; experiment: Blood level after oral administration in mice (50 mg/kg) was determined by bioassay procedure and represent total activity present in the serum; assay type: ADME, organism-based; details: in vivo
# Method in brief: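 Single oral dose of 50 mg/kg to mice. Blood taken from groups of six mice at 0.5, 1, 2 and 4 h after dosing. Serum levels measured by disk agar diffusion bioassay with Bacillus subtilis ATCC 6633 on Seed Agar, plates incubated 18 h at 37 °C, giving total activity in serum. AUC 0-4 h expressed as μg/mL […].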
# [2] = test system: Bacillus cereus; experiment: Minimum inhibitory concentration (MIC) preventing growth of Bacillus cereus; assay type: functional
# [3] = test system: Bacillus subtilis; experiment: Minimum inhibitory concentration (MIC) preventing growth of Bacillus subtilis; assay type: functional
# [4] = test system: Escherichia coli; experiment: Minimum inhibitory concentration (MIC)preventing growth of Escherichia coli; assay type: functional
# [5] = test system: Escherichia coli; experiment: Efficacy on systemic infections after oral administration in mice was determined against Escherichia coli HM-42; assay type: functional
# Method in brief: (§1)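 Mouse protection test using 4 groups of 10 mice. Mice were infected intraperitoneally with a bacterial suspension slightly above LD100. A single oral dose was given immediately after infection, with four doses, one per group, chosen from in vitro activity. Survival was scored after one week, and ED50 (total mg/kg protecting 50% of mice) was interpolated from group survival rates.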
# [6] = test system: Klebsiella pneumoniae; experiment: Minimum inhibitory concentration (MIC)preventing growth of Klebsiella pneumoniae; assay type: functional
# [7] = test system: Morganella morganii; experiment: Minimum inhibitory concentration (MIC) preventing growth of Morganella morganii; assay type: functional
# [8] = test system: Pseudomonas aeruginosa; experiment: Efficacy on systemic infections after oral administration in mice was determined against Pseudomonas aeruginosa HS-116; assay type: functional; method in brief: as §1
# [9] = test system: Proteus vulgaris; experiment: Minimum inhibitory concentration (MIC) preventing growth of Proteus vulgaris; assay type: functional
# [10] = test system: Staphylococcus epidermidis; experiment: Minimum inhibitory concentration (MIC) preventing growth of Staphylococcus epidermidis; assay type: functional
# [11] = test system: Staphylococcus aureus; experiment: Minimum inhibitory concentration (MIC) preventing growth of […]; assay type: functional
# [12] = test system: Staphylococcus aureus; experiment: Efficacy on systemic infections after oral administration in mice was determined against […] HS-93; assay type: functional; method in brief: as §1
# [13] = test system: Enterococcus faecalis; experiment: Minimum inhibitory concentration (MIC) preventing growth of Streptococcus faecalis ATCC 10541; assay type: functional
# [14] = test system: Enterobacter cloacae; experiment: Minimum inhibitory concentration (MIC)preventing growth of Enterobacter cloacae; assay type: functional
# [15] = test system: Pseudomonas aeruginosa; experiment: Minimum inhibitory concentration (MIC)preventing growth of Pseudomonas aeruginosa; assay type: functional
# [16] = test system: Staphylococcus epidermidis; experiment: pIn vitro minimum inhibitory concentration (MIC) that prevented growth of Staphylococcus epidermidis ATCC 155-1 (Se) after incubation at 37 degree C for 18 h; assay type: functional
SMILES,AUC [1] [ng·h/mL],MIC [2] [µg/mL],MIC [3] [µg/mL],MIC [4] [µg/mL],ED50 [5] [mg/kg],MIC [6] [µg/mL],MIC [7] [µg/mL],ED50 [8] [mg/kg],MIC [9] [µg/mL],MIC [10] [µg/mL],MIC [11] [µg/mL],ED50 [12] [mg/kg],MIC [13] [µg/mL],MIC [14] [µg/mL],MIC [15] [µg/mL],MIC [16] [µg/mL]
CNC1CN(c2c(F)cc3c(=O)c(C(=O)O)cn(C4CC4)c3c2Cl)C1,4000,0.12,0.015,0.015,2,0.12,0.015,39,0.015,0.06,0.06,15.2,0.25,0.015,0.25,–
CC1(N)CN(c2c(F)cc3c(=O)c(C(=O)O)cn(C4CC4)c3c2Cl)C1,2800,0.06,0.06,0.03,2,0.03,0.03,59.8,0.12,0.06,0.06,4.1,0.25,0.03,0.25,–
CC1(N)CN(c2nc3c(cc2F)c(=O)c(C(=O)O)cn3-c2ccc(F)cc2F)C1,46400,0.12,0.06,0.12,3.1,0.06,0.25,108,0.5,0.12,0.12,6.7,0.5,0.12,1,–
NC1CN(c2c(F)cc3c(=O)c(C(=O)O)cn(-c4ccc(F)cc4F)c3c2Cl)C1,13000,0.015,0.015,0.015,2.3,0.015,0.015,55,0.015,0.015,0.015,1.7,0.06,0.015,0.12,–
CC1COc2c(N3CC(C)(N)C3)c(F)cc3c(=O)c(C(=O)O)cn1c23 (stereo unspecified),–,0.5,0.12,0.12,–,0.015,0.25,–,1,–,0.5,–,0.5,0.12,2,0.25
CC1(N)CN(c2nc3c(cc2F)c(=O)c(C(=O)O)cn3C2CC2)C1,31700,0.12,0.03,0.03,2.8,0.03,0.06,52,0.12,0.12,0.25,10.7,0.25,0.03,0.5,–
CC1(N)CN(c2nc3c(cc2F)c(=O)c(C(=O)O)cn3-c2ccc(F)cc2)C1,33000,0.25,0.06,0.06,1.3,0.06,0.12,82.7,1,0.25,0.25,7.5,4,0.06,2,–
CC1(N)CN(c2c(F)cc3c(=O)c(C(=O)O)cn(-c4ccc(F)cc4F)c3c2Cl)C1,23300,0.06,0.03,0.03,1.5,0.03,0.25,43,0.12,0.06,0.06,1.2,0.25,0.12,0.5,–
CNC1(C)CN(c2nc3c(cc2F)c(=O)c(C(=O)O)cn3C2CC2)C1,22900,0.12,0.03,0.03,3,0.03,0.06,102,0.25,0.25,0.25,9.6,1,0.06,1,–
NC1CN(c2c(F)cc3c(=O)c(C(=O)O)cn(C4CC4)c3c2Cl)C1,8500,0.12,0.06,0.015,1.1,0.06,0.015,34,0.015,0.12,0.12,7.2,0.12,0.015,0.25,–
